# According to PubChem BioAssay AID652011 (Sanford-Burnham Center for Chemical Genomics, 2013):
# Values joined by “and” are separate entries in the source; they are usually repeats but may differ in a detail not shown here. Identical values can stand only once.
# Target: Endothelial PAS domain-containing protein 1 (Homo sapiens) (UniProt Q99814)
# Test: HIF reporter inhibition across pancreatic and renal lines – cell-based, luminescence, MIAPaCa-2, 786-0, panel, SAR follow-up (AID 652011)
# Conditions: MIAPaCa-2/PANC HIF reporter, luciferase luminescence, desferoxamine, overnight, HIF2a PANC, run 1; at 99 µM (top of the series)
# In short: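 Reagent: Desferoxamine added before compound | Doses: Compounds from 10 mM and 0.3125 mM stocks, 1% DMSO final | Times: Overnight seeding and compound exposure, 37 °C, 5% CO2, 10-min detection | Measured by: One-Glo luciferase luminescence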
# Chain of Endothelial PAS domain-containing protein 1 (Homo sapiens) (Q99814 whole entry, looked up, the tested form may be a part): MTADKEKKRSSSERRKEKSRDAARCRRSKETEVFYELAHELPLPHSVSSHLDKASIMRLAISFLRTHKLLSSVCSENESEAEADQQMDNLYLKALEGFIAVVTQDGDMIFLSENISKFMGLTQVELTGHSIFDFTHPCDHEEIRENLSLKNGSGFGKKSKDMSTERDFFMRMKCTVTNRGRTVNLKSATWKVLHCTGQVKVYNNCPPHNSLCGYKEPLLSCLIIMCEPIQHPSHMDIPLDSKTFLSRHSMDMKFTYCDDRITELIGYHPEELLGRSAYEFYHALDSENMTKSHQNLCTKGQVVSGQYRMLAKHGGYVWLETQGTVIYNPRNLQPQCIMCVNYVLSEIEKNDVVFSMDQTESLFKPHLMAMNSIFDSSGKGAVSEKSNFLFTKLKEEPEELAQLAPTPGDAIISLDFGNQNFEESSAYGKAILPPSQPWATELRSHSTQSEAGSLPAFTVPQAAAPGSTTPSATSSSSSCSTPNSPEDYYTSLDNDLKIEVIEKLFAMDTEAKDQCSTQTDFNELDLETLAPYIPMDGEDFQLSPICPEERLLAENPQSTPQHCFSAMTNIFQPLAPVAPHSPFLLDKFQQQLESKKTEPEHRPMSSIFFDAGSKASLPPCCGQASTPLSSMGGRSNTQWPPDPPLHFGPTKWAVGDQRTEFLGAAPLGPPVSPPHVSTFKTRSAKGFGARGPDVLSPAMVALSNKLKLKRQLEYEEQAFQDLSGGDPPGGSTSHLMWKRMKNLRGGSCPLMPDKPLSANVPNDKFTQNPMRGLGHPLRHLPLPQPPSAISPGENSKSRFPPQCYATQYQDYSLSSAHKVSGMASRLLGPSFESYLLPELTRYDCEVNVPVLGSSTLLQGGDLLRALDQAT
row,SMILES,inhibition
1,CC(C)(C)c1ccc(-c2noc(CCC(=O)NC3CCC3)n2)cc1,108%
2,CCN(CC)C(=O)CCc1nc(-c2ccc(C(C)(C)C)cc2)no1,44.3% and 43.4%
3,CC(C)(C)NC(=O)CCc1nc(-c2ccccc2)no1,35.7%
4,CNC(=O)CCc1nc(-c2ccc(F)cc2)no1,-27.1%
5,CCNC(=O)CCc1nc(-c2ccccc2C)no1,27.8%
6,CC(C)(C)c1ccc(-c2noc(CCC(N)=O)n2)cc1,115% and 99.9%
7,CCNC(=O)CCc1nc(-c2cccc(OC)c2)no1,27.9%
8,CC(C)CNC(=O)CCc1nc(-c2ccc(C(C)(C)C)cc2)no1,63.8%
9,CCOc1ccc(-c2noc(CCC(=O)O)n2)cc1,109%
10,CCNC(=O)CCc1nc(-c2cccc(C)c2)no1,-22.1%
11,CCOc1ccc(-c2noc(CCC(=O)NC)n2)cc1,112%
12,CC(C)(C)c1ccc(-c2noc(CCC(=O)NC3CCCCC3)n2)cc1,93.4%
13,CC(C)(C)c1ccc(-c2noc(CCC(=O)N3CCCCC3)n2)cc1,103%
14,CNC(=O)CCc1nc(-c2ccc(C(C)C)cc2)no1,24%
15,CCc1ccc(-c2noc(CCC(=O)NC(C)CC)n2)cc1 (stereo unspecified),-89.5%
16,O=C(O)CCc1nc(-c2ccccc2)no1,25.2%

row,SMILES,inhibition
1,COc1cccc(NC(=O)CCc2nc(-c3ccc(C(C)(C)C)cc3)no2)c1,118%
2,CCCNC(=O)CCc1nc(-c2ccc(C(C)(C)C)cc2)no1,7.88%
3,CCC(C)NC(=O)CCc1nc(-c2ccc(C(C)(C)C)cc2)no1 (stereo unspecified),-20.2%
4,CC(C)(C)c1ccc(-c2noc(CCC(=O)NC3CCCC3)n2)cc1,94.6%
5,CCC(C)NC(=O)CCc1nc(-c2ccc(C(C)C)cc2)no1 (stereo unspecified),12.1%
6,CC(C)(C)c1ccc(-c2noc(CCC(=O)NCC3CCCO3)n2)cc1 (stereo unspecified),53.5%
7,CCCCc1ccc(-c2noc(CCC(=O)NCC)n2)cc1,-29.8%
8,CCOc1ccccc1NC(=O)CCc1nc(-c2ccc(C(C)(C)C)cc2)no1,117%
9,CCCCc1ccc(-c2noc(CCC(=O)NC(C)CC)n2)cc1 (stereo unspecified),45.6%
10,CNC(=O)CCc1nc(-c2ccccc2)no1,11.4% and 50.7%
11,CC(C)(C)c1ccc(-c2noc(CCC(=O)O)n2)cc1,119%
12,CCNC(=O)CCc1nc(-c2ccc(OCC)cc2)no1,-27.3%
13,CNC(=O)CCc1nc(-c2ccc(OC)cc2)no1,36.2%
14,O=C(CCc1nc(-c2ccccc2)no1)NC1CC1,66%
15,CNC(=O)CCc1nc(-c2ccc(C)cc2)no1,40.9%
